# Results from different studies.
# Compare with care: the assays were run in different laboratories.
Structure (SMILES),test,system,conditions,endpoint,result
Fc1ccc(Nc2c(-c3cccc(F)n3)nc3ccccn23)cc1,metabolic stability,"rat, hepatocytes",,hepatocyte CLint,> 300 µL/min/10⁶ cells
Cn1nccc1-c1nc(N2CCC(c3ccccn3)C2)c2ccccc2n1 (stereo not drawn),metabolic stability,"human, liver microsomes",,microsomal CLint,59 µL/min/mg
c1cnc2ccc(Nc3nc(NC4CC4)c4nc[nH]c4n3)cc2c1,,"human, plasma","oral, 100 mg/m², patients",CL/F,35.1 L/h
C[C@@H](C(=O)NC1Cc2ccccc2C1)c1ccccc1,metabolic stability,"rat, liver microsomes",1 µM,microsomal CLint,> 200 µL/min/mg
COc1cccnc1-c1nc2ccccn2c1N(C)c1ccc(F)cc1,metabolic stability,"rat, hepatocytes",,hepatocyte CLint,> 300 µL/min/10⁶ cells
CCNCCCNC/C=C\CNCCCNCC,,"human, plasma","intravenous, 150 mg, patients, infusion",clearance,5910 mL/min
Cc1ccc(C(=O)N(CCCN)[C@@H](c2oc3cc(Cl)ccc3c(=O)c2Cc2ccccc2)C(C)C)cc1,,"human, plasma","intravenous, 6 mg/m², single dose, patients, infusion",clearance,23.6 mL/min
C[C@@H](C(=O)N1Cc2c(-c3ccc(C(=O)N4CCCc5ccccc54)cc3)cnn2C[C@@H]1C)c1ccccc1,HPLC,,pH 7.4,chromatographic logD,4.8
OC[C@H]1O[C@@H](c2ccc(Cl)c(Cc3ccc(O[C@H]4CCOC4)cc3)c2)[C@H](O)[C@@H](O)[C@@H]1O,,"human, plasma","oral, multiple doses, steady state",CL/F,8.99 L/h
CCOC(=O)C1=C(C)N/C(=C/c2ccn(-c3ccc(C(F)(F)F)cc3)c2)C1=O,HPLC,,pH 7.4,chromatographic logD,3.4
c1ccc(C2CCN(c3nc(-c4ccn[nH]4)nc4ccccc34)C2)nc1 (stereo not drawn),metabolic stability,"human, liver microsomes",,microsomal CLint,46 µL/min/mg
COc1ccn2c(Nc3ccccc3F)c(-c3ccncn3)nc2c1,metabolic stability,"rat, hepatocytes",,hepatocyte CLint,170 µL/min/10⁶ cells
COc1cc(C(=O)NC2CCN(C)CC2)c(F)cc1Nc1ncc(C(F)(F)F)c(Oc2cccc3c2C(=O)N(C)C3)n1,,"human, plasma","oral, 10 mg, multiple doses, once daily, patients",CL/F,20.8 L/h
CS(=O)(=O)CCC#N,,"human, plasma","oral, 1000 mg, single dose, fasted",CL/F,0.233 mL/min/kg
COc1ccc2nc(-c3ccccn3)c(N(C)c3ccc(F)cc3)n2c1,metabolic stability,"rat, hepatocytes",,hepatocyte CLint,> 300 µL/min/10⁶ cells
c1ccc(-c2nc(N3CCCCCC3)c3ccccc3n2)nc1,metabolic stability,"human, liver microsomes",,microsomal CLint,190 µL/min/mg
Cc1c(C(=O)NN2CCCC(O)C2)nc(-c2ccc(Cl)cc2Cl)n1-c1ccc(OS(=O)(=O)CCC(F)(F)F)cc1 (stereo not drawn),shake flask,aqueous buffer,pH 7.4,logD,3.8
c1ccc(-c2nc(NCc3ccco3)c3ccccc3n2)nc1,metabolic stability,"human, liver microsomes",,microsomal CLint,71 µL/min/mg
COc1cccnc1-c1nc2ccccn2c1Nc1ccc(F)cc1,metabolic stability,"rat, hepatocytes",,hepatocyte CLint,29 µL/min/10⁶ cells
c1ccc(-c2nc(N3CCN(c4ccccn4)CC3)c3ccccc3n2)nc1,metabolic stability,"human, liver microsomes",,microsomal CLint,79 µL/min/mg
CN(c1ccc(F)cc1)c1c(-c2cccc(F)n2)nc2ccccn12,metabolic stability,"rat, hepatocytes",,hepatocyte CLint,> 300 µL/min/10⁶ cells
COc1ccccc1-c1nc(N2CCC(c3ccccn3)C2)c2ccccc2n1 (stereo not drawn),metabolic stability,"human, liver microsomes",,microsomal CLint,69 µL/min/mg
Fc1ccc(Nc2c(-c3ccccn3)nc3ccccn23)nc1,metabolic stability,"rat, hepatocytes",,hepatocyte CLint,18 µL/min/10⁶ cells
OC[C@H]1O[C@@H](c2ccc(Cl)c(Cc3ccc(O[C@H]4CCOC4)cc3)c2)[C@H](O)[C@@H](O)[C@@H]1O,,"human, urine","oral, 10 mg, single dose",renal clearance,24.5 mL/min
